Each block holds one compound with its values, some of them ahead of it. Active and inactive are the calls of the source. No cut-off for these calls is given here.
What was measured:
[1] = target: T1, Butyrophilin subfamily 3 member A1 (Homo sapiens, UniProt O00481); experiment: Displacement of GDP-BODIPY from C-terminal 6His-tagged BTN3A1 B30.2 domain (unknown origin) expressed in Escherichia coli BL21 (DE) measured after 60 mins by fluorescence polarization assay
Target sequence in this assay (O00481 whole entry): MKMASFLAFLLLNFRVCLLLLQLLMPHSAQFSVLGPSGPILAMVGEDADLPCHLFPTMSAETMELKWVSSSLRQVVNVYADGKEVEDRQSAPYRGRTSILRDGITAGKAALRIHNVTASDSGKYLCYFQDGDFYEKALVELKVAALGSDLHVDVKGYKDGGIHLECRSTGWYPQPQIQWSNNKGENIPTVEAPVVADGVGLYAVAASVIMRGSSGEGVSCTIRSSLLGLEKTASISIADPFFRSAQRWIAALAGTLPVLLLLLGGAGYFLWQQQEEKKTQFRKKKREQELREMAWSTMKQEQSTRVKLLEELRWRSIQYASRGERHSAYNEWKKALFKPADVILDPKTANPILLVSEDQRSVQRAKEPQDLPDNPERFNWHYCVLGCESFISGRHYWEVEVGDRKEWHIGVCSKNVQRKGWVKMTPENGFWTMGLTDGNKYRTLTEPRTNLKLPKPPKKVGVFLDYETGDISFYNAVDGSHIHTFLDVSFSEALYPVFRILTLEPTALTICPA

[2] = target: T1, Butyrophilin subfamily 3 member A1; experiment: Displacement of GDP-BODIPY from C-terminal 6His-tagged BTN3A1 full […] domain (unknown origin) expressed in Escherichia coli BL21 (DE) measured after 60 mins by fluorescence polarization assay
Target sequence in this assay (O00481 whole entry): as above

[3] = target: T1, Butyrophilin subfamily 3 member A1; experiment: Activation of BTN3A1 in human PBMC-derived Vgamma9/Vdelta2 T cells assessed as induction of IL2-stimulated IFNgamma production measured after 48 hrs by ELISA
Target sequence in this assay (O00481 whole entry): as above

[4] = target: T1, Butyrophilin subfamily 3 member A1; experiment: (§1) Activation of BTN3A1 in human PBMC-derived Vgamma9/Vdelta2 T cells assessed as induction of IL2-stimulated cell proliferation by measuring increase in CD3+ cells at 0.1 uM preincubated for 3 days followed by 11 days incubation post compound washout and subsequent IL2 stimulation for every 3 days measured after 14 days by flow cytometry relative to control; type: cell-based
Target sequence in this assay (O00481 30-513 limits assumed): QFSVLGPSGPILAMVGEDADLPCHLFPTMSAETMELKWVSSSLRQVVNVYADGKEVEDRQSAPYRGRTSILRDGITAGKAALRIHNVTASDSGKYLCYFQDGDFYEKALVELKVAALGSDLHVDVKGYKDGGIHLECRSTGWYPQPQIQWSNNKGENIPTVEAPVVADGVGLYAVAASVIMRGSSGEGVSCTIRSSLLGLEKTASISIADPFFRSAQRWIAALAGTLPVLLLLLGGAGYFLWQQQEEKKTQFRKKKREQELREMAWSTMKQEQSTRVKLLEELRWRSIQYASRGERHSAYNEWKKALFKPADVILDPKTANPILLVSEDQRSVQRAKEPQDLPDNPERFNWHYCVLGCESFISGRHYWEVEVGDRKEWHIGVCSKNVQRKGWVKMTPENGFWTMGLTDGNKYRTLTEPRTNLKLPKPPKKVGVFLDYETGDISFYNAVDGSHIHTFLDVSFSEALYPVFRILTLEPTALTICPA

[5] = Drug uptake in T cell media assessed as parent compound remaining at 10 uM measured after 48 hrs by UPLC-MS analysis
In short: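 This was the cell-free control. Compound at 10 μM final was held in T cell media without PBMCs, and loss of the parent compound was followed over time. Supernatant was analysed by UPLC-MS on a C18 column (25% to 80% acetonitrile gradient over 8 min). The molecular-ion integral is expressed relative to t = 0.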

[6] = Drug uptake in human PBMC assessed as parent compound remaining at 10 uM measured after 24 hrs by UPLC-MS analysis; type: ADME, cell-based; settings: PBMC (peripheral blood mononuclear cells), read-out: Drug uptake
In short: (§2)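 Compound at 10 μM final was added to human PBMCs (1,000,000 cells/mL) suspended in T cell media and incubated. The supernatant was collected and stored at –20 °C, then analysed by UPLC-MS on a C18 column (25% to 80% acetonitrile over 8 min). The integrated molecular-ion signal is reported relative to t = 0.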

[7] = Drug uptake in human PBMC assessed as parent compound remaining at 10 uM measured after 6 hrs by UPLC-MS analysis; type: ADME, cell-based; settings: PBMC (peripheral blood mononuclear cells), read-out: Drug uptake; in short: as §2
[8] = target: T1, Butyrophilin subfamily 3 member A1; experiment: as §1, with “10” for “0.1”; type: cell-based
Target sequence in this assay (O00481 30-513 limits assumed): as above

[9] = target: T1, Butyrophilin subfamily 3 member A1; experiment: as §1, with “cells” for “cells at 0.1 uM”, “cytometry” for “cytometry relative to control”; type: cell-based
Target sequence in this assay (O00481 whole entry): as the sequence (O00481 whole entry) above

[10] = target: T1, Butyrophilin subfamily 3 member A1; experiment: as §1, with “up to 100” for “at 0.1”, “cytometry” for “cytometry relative to control”; type: cell-based
Target sequence in this assay (O00481 30-513 limits assumed): as the sequence (O00481 30-513 limits assumed) above

[11] = target: Butyrophilin subfamily 3 member A1 (Homo sapiens, UniProt O00481, R442A); experiment: Displacement of GDP-BODIPY from C-terminal 6His-tagged BTN3A1 R442A mutant (unknown origin) expressed in Escherichia coli BL21 (DE) measured after 60 mins by fluorescence polarization assay
[12] = target: Butyrophilin subfamily 3 member A1 (Homo sapiens, UniProt O00481, W421A); experiment: Displacement of GDP-BODIPY from C-terminal 6His-tagged BTN3A1 W421A mutant (unknown origin) expressed in Escherichia coli BL21 (DE) measured after 60 mins by fluorescence polarization assay
[13] = target: Butyrophilin subfamily 3 member A1 (Homo sapiens, UniProt O00481, R448A); experiment: Displacement of GDP-BODIPY from C-terminal 6His-tagged BTN3A1 R448A mutant (unknown origin) expressed in Escherichia coli BL21 (DE) measured after 60 mins by fluorescence polarization assay
[14] = target: Butyrophilin subfamily 3 member A1 (Homo sapiens, UniProt O00481, M424A); experiment: Displacement of GDP-BODIPY from C-terminal 6His-tagged BTN3A1 M424A mutant (unknown origin) expressed in Escherichia coli BL21 (DE) measured after 60 mins by fluorescence polarization assay
In short: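 GDP-BODIPY probe (750 nM final) was incubated with 10 μM mutant BTN3A1 full intracellular domain in 100 mM NaCl, 50 mM Tris, 5 mM β-mercaptoethanol, pH 7.5. Test ligand was added at varying concentrations, and plates were kept 60 min in the dark. FP was read at 485/535 nm in triplicate, with at least 3 independent experiments. Probe in buffer served as the negative control and probe with protein as the positive control. IC50 was obtained by 4-parameter nonlinear regression.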

[15] = target: Butyrophilin subfamily 3 member A1 (Homo sapiens, UniProt O00481, R499A); experiment: Displacement of GDP-BODIPY from C-terminal 6His-tagged BTN3A1 R499A mutant (unknown origin) expressed in Escherichia coli BL21 (DE) measured after 60 mins by fluorescence polarization assay
Butyrophilin subfamily 3 member A1 (Homo sapiens, UniProt O00481, R499A), sequence (O00481 30-513 R499A limits assumed): as the sequence (O00481 30-513 limits assumed) above, with R470A counted along it

Butyrophilin subfamily 3 member A1 (Homo sapiens, UniProt O00481, M424A), sequence (O00481 30-513 M424A limits assumed): as the sequence (O00481 30-513 limits assumed) above, with M395A counted along it
Butyrophilin subfamily 3 member A1 (Homo sapiens, UniProt O00481, R442A), sequence (O00481 30-513 R442A limits assumed): as the sequence (O00481 30-513 limits assumed) above, with R413A counted along it
Butyrophilin subfamily 3 member A1 (Homo sapiens, UniProt O00481, W421A), sequence (O00481 30-513 W421A limits assumed): as the sequence (O00481 30-513 limits assumed) above, with W392A counted along it
Butyrophilin subfamily 3 member A1 (Homo sapiens, UniProt O00481, R448A), sequence (O00481 30-513 R448A limits assumed): as the sequence (O00481 30-513 limits assumed) above, with R419A counted along it

SMILES: C/C(=C\CCP(=O)(O)OP(=O)(O)O)CO
IC50 [1]: 0.00787 mM
IC50 [2]: 0.00787 mM
EC50 ([3]; read-out: EC50): 2 nM

SMILES: O=P([O-])([O-])OP(=O)([O-])[O-].[Na+].[Na+].[Na+].[Na+] [SODIUM PYROPHOSPHATE]
EC50 [3]: Not Active

SMILES: COP(=O)(CCCC/C=C(\C)CO)OC
Activity [10]: inactive

SMILES: C/C(=C\CCP(=O)(O)O)CO
IC50 [11]: 3.22 mM
IC50 [1]: 2.56 mM
IC50 [12]: 3.19 mM
IC50 [13]: 3.93 mM
IC50 [14]: 3.39 mM
IC50 [2]: 3.85 mM
IC50 [15]: 3.83 mM
EC50 ([3]; read-out: EC50): 3400 nM

SMILES: C/C(=C\CCP(=O)(O)CP(=O)(O)O)CO
IC50 [1]: 0.103 mM
EC50 ([3]; read-out: EC50): > 100000 nM

SMILES: C/C(=C\CCCCP(=O)([O-])[O-])CO.[Na+].[Na+]
IC50 [11]: 3.43 mM
IC50 [12]: 3.24 mM
IC50 [13]: 4.62 mM
IC50 [14]: 5.35 mM
IC50 [2]: 1.07 mM
EC50 [9]: Not Active
Activity [10]: inactive
IC50 [15]: 3.72 mM
EC50 [3]: Not Active

SMILES: CC(C)=CCCCCP(=O)(OCOC(=O)C(C)(C)C)OCOC(=O)C(C)(C)C
Activity [10]: inactive

Second part, led by results:

Activity [4]: 64%
SMILES: C/C(=C\COP(=O)(O)OP(=O)(O)O)CO

EC50 ([3]; read-out: EC50): > 1000 nM
SMILES: C/C(=C\CCP(=O)(CP(=O)(OCOC(=O)C(C)(C)C)OCOC(=O)C(C)(C)C)OCOC(=O)C(C)(C)C)CO (centres undefined)

remaining at 24 h, 10 µM [6]: < 1%
remaining at 6 h, 10 µM [7]: 44%
Activity [8]: 28.1%
EC50 [9]: Not Active
Activity [10]: inactive
EC50 [3]: Not Active
SMILES: C/C(=C\CCCCP(=O)(OCOC(=O)C(C)(C)C)OCOC(=O)C(C)(C)C)CO
Drug uptake [5]: 44%

remaining at 24 h, 10 µM [6]: < 1%
remaining at 6 h, 10 µM [7]: 58%
Activity [4]: Active
EC50 ([3]; read-out: EC50): 15 nM
SMILES: C/C(=C\CCP(=O)(OCOC(=O)C(C)(C)C)OCOC(=O)C(C)(C)C)CO
Drug uptake [5]: 63%

Reference: ChEMBL document CHEMBL4364297, “Probing the Ligand-Binding Pocket of BTN3A1” (J Med Chem, 2019)
